Shown are actives, neighbours in structure and some others; about 4.2% of the full set was active somewhere.
KCNQ1 block – blocks the human KCNQ1 potassium channel | P51787 | CHO-K1 KCNQ1, FluxOR thallium flux fluorescence; hits give high values | B-score at 10 µM | 1.3% of 310,000 active | AID 2642;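 active = compounds whose thallium flux B-score, printed positive for inhibition, exceeds three library SD while starting fluorescence stays within three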;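 note: channel opened by potassium depolarization with thallium stimulus after 20 min compound exposure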
Target sequence (P51787 whole entry, looked up): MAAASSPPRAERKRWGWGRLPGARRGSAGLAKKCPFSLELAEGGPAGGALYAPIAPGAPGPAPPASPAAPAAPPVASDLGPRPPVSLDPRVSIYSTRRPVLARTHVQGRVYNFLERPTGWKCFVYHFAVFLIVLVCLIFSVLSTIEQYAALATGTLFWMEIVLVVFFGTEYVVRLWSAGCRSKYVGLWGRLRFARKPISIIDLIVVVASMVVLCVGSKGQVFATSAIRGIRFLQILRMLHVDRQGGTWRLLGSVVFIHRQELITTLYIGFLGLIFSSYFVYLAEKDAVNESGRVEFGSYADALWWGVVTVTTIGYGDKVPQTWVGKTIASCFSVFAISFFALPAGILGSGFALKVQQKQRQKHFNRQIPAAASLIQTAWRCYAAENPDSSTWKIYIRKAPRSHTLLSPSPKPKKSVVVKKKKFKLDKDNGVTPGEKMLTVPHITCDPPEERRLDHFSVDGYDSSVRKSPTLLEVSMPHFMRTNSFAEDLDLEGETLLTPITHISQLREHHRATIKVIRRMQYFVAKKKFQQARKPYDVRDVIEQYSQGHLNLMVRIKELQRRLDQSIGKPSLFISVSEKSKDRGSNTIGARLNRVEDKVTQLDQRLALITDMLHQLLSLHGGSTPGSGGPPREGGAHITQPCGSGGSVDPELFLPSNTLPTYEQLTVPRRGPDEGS
Cl transport mod – modulates chloride dependent transport by human KCC2. Q9H2X9. KCC2 cells, thallium flux FluoZin-2 fluorescence. B-score of Tl+ flux slope (higher = more flux/activation; lower = inhibition) at 10 µM. 2.2% of 190,000 active;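 active = thallium flux slope and its plate-corrected score both differing from the plate sample mean at a set confidence after two filtering rounds, in either direction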;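 note: slope of fluorescence scaled to starting intensity during 10 to 20 s after thallium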
hERG rescue – hERG (human) protection from proarrhythmic block. 0.51% of 310,000 active. AID 1511. Q12809. activation (rescue from dofetilide block), less the hit threshold, % at 10 µM. CHO-hERG, FluxOR thallium flux, dofetilide IC70 present;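 active = activation above the mean of controls blocked by dofetilide plus 5 SD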;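 note: thallium influx through hERG after potassium depolarization seen as dye fluorescence rise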
Mot1-301 SUMO – blocks SUMOylation pathway, rescuing yeast Mot1-301 growth. S. cerevisiae Mot1-301 growth rescue, ATP luminescence, 38.5C; percent above DMSO median, 100 means doubled. growth rescue, % at 18.8 µM. 1% of 320,000 active. AID 2716;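 active = every valid replicate shows activation above 250% relative to neutral control wells; inactive = the rest, any valid replicate at or below 250%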
KCNQ1 act – potentiates or activates the human KCNQ1 potassium channel | P51787 | CHO-K1 KCNQ1, thallium flux FluxOR fluorescence; hits give high values | B-score at 10 µM | 0.35% of 310,000 active | AID 2648;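 active = fluorescence ratio B-score, a plate-corrected score, at least three library SD, with initial intensity B-score within 5 SD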
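assay system = CHO-K1 cells stably expressing KCNQ1 | medium = assay buffer, equal DMSO in all wells | timing = 37 °C overnight plating, 90-min dark dye load, 20-min compound pretreatment | measured by = kinetic FluxOR thallium fluorescence, 10-s 1-Hz baseline, 110-s post-stimulus read | measure = fluorescence change relative to baseline, converted to B score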
AI-2 QS modul – modulates the Vibrio harveyi AI-2 quorum sensing system; Vibrio harveyi JMH597 AI-2 luminescence/OD600 ratio, 9 h; hits give low values; strain lacks LuxN and CqsS sensors; 0 = neutral-control median; 0.4% of 300,000 active; activity change, % at 7.5 µM; in the data active = activity change below about -75%, passing the limit was not always enough;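 note: luminescence divided by OD600 gain over 9 h not by final OD600 alone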
KCNQ1 block val – reconfirmed blocker of the human KCNQ1 potassium channel; shares compounds with KCNQ1 block; KCNQ1 cell line, FluxOR thallium flux fluorescence; inhibition, % at 10 µM; 93% of 1,600 active; AID 588353;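 active = primary screen active, with duplicate mean exceeding buffer control mean plus 3 SD of buffer wells, cut at about 28% in these data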
CHO Tl flux – KCNQ1 inhibitor counter-screen hit in parental CHO cells; shares compounds with KCNQ1 block; parental CHO-K1, FluxOR thallium flux fluorescence ratio; hits give low values; zero means no signal rise above baseline; AID 588366; fluorescence ratio (Tl flux) at 10 µM; 21% of 1,600 active;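 active = mean of duplicate thallium-flux fluorescence ratios in parental host cells more than 5 SD below the buffer control mean, cut at about 0.38 in these data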;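 note: ratio is peak minus minimum fluorescence divided by baseline fluorescence; actives read low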
KCNQ1 APC inh – blocks human KCNQ1 current in automated patch clamp; KCNQ1-CHO cells; shares compounds with KCNQ1 block; calls only at 10 µM; 20% of 490 active;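 active = KCNQ1 current drop exceeding 3 SD of negative control wells, seen in both duplicate runs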;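 note: steady state current during a 2 s step from -80 to +40 mV; negative values mean current inhibition and positive values mean potentiation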
KCNQ2 spec – KCNQ1 inhibitor that also blocks rat KCNQ2 channel | shares compounds with KCNQ1 block | KCNQ2 cells, FluxOR thallium flux fluorescence | inhibition, % at 10 µM | 71% of 1,600 active | AID 651746;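 active = mean percent inhibition of the KCNQ2 thallium signal more than 5 SD above the buffer-only control wells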;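 note: KCNQ2 expressed in CHO cells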
KCNQ1 KCNE1 spec – human KCNQ1/KCNE1 inhibition in KCNQ1 specificity screen | shares compounds with KCNQ1 block | AID 652147 | 77% of 1,600 active | KCNQ1/KCNE1 cells, FluxOR thallium flux fluorescence | inhibition, % at 10 µM;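 active = mean percent inhibition of duplicate wells above the buffer-only control mean plus 3 SD of those controls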
Large screens that a line does not name were inactive (follow-up assays come after a bar, where shown).

COc1ccc(NC(=O)COC(=O)C2CCN(S(=O)(=O)c3ccccc3)CC2)cc1Cl	none (no result: Cl transport mod)
O=C1c2ccsc2SCCN1Cc1c(Cl)cccc1Cl	KCNQ1 block 8 | KCNQ1 block val 69 | CHO Tl flux inactive | KCNQ2 spec 79% | KCNQ1 KCNE1 spec 86%
Cc1cc(-c2ccc(S(=O)(=O)N(C)c3ccc(C)c(C)c3)s2)on1	KCNQ1 block 9 (no result: Cl transport mod) | KCNQ1 block val 128.0 | CHO Tl flux 0.342 | KCNQ2 spec 142.7% | KCNQ1 KCNE1 spec 150.5%
Cn1c(N2CCN(C(c3ccccc3)c3ccccc3)CC2)nc2c1c(=O)[nH]c(=O)n2C	none (no result: Cl transport mod)
Cc1cccc(C)c1OCc1cc(C(=O)N2CCC(c3ccncc3)CC2)no1	KCNQ1 block 7 (no result: Cl transport mod) | KCNQ1 block val 113 | CHO Tl flux inactive | KCNQ1 APC inh inactive | KCNQ2 spec 69% | KCNQ1 KCNE1 spec 35%
Cc1cccc(C)c1OCc1cc(C(=O)N2CCN(c3ccccc3)CC2C)no1 (stereo not given)	KCNQ1 block 8 (no result: Cl transport mod) | KCNQ1 block val 86 | CHO Tl flux 0.38 | KCNQ2 spec 117% | KCNQ1 KCNE1 spec 120%
Cc1cccc(N2C(=O)CS/C2=N\NC(=O)c2cccnc2)c1C	none
C=CCNC(=O)COC(=O)COc1ccc(Cl)cc1	none
CCCCOc1ccccc1C(=O)N(Cc1ccco1)C1CCS(=O)(=O)C1 (stereo not given)	none (no result: Cl transport mod)
Oc1ccc2nnc3c(Br)cnn3c2c1	KCNQ1 block 24 (no result: Cl transport mod) | KCNQ1 block val active | CHO Tl flux 0.042 | KCNQ2 spec inactive | KCNQ1 KCNE1 spec inactive
CC(=O)Nc1ccccc1NC(=O)C/C(C)=N/NC(=O)c1ccc([N+](=O)[O-])c(Cl)c1	none
COc1ccc(-c2csc3ncnc(N4CCN(c5cccc(OC)c5)CC4)c23)cc1	KCNQ1 block 10 (no result: Cl transport mod) | KCNQ1 block val 134 | CHO Tl flux inactive | KCNQ1 APC inh inactive | KCNQ2 spec 114% | KCNQ1 KCNE1 spec 119%
CCCCc1nc2cc(C(=O)NCc3cc(C)n(C)n3)ccc2o1	none (no result: Cl transport mod)
Cc1ccc(C)c(OCc2cc(C(=O)N3CCN(c4ccccc4)CC3)no2)c1	KCNQ1 block 7 (no result: Cl transport mod) | KCNQ1 block val 74 | CHO Tl flux inactive | KCNQ2 spec 98% | KCNQ1 KCNE1 spec 65%
COc1cc(NC(=O)CSc2nnc(-c3ccncc3)o2)cc(OC)c1OC	none (no result: Cl transport mod)
Cc1nc(N2CCN(Cc3ccc4c(c3)OCO4)CC2)c2cc(-c3ccccc3)sc2n1	KCNQ1 block 7 | KCNQ1 block val 118.0 | CHO Tl flux inactive | KCNQ1 APC inh inactive | KCNQ2 spec 111.0% | KCNQ1 KCNE1 spec 130.0%
CC(C)c1ccc(NC(=O)c2cccnc2)cc1	none
C[C@H](CO)N1C[C@H](C)[C@@H](CN(C)Cc2ccc(Cl)c(Cl)c2)Oc2c(NS(=O)(=O)c3cccs3)cccc2C1=O	none (no result: KCNQ1 block, Cl transport mod, hERG rescue, KCNQ1 act, AI-2 QS modul)
CC(C)(CCl)C(=O)Nc1ccc(C(F)(F)F)cc1	KCNQ1 block 6 | KCNQ1 block val 56.5 | CHO Tl flux inactive | KCNQ2 spec 66.3% | KCNQ1 KCNE1 spec 68.5%
Cc1cc(O)cc2c1C(c1ccc(F)cc1)CC1(CC(C)(C)NC(=S)N1)O2 (stereo not given)	none
Cc1cccc(OCC(=O)NNC(=O)c2ccc3nc[nH]c3c2)c1	none (no result: KCNQ1 block, Cl transport mod, hERG rescue, KCNQ1 act, AI-2 QS modul)
Cc1cc2c(cc1C)NC(c1c(C)n(C)n(-c3ccccc3)c1=O)C1=C(CC(C)(C)CC1=O)N2 (stereo not given)	KCNQ1 block 15 | KCNQ1 block val inactive | CHO Tl flux inactive | KCNQ2 spec inactive | KCNQ1 KCNE1 spec inactive
O=C1CN(C(=O)COC(=O)CCc2ccccc2O)c2ccccc2N1	none (no result: KCNQ1 block, Cl transport mod, hERG rescue, KCNQ1 act, AI-2 QS modul)
Cc1ccc(-c2nc(COC(=O)C3=NN(c4ccccc4)C(=O)CC3)cs2)cc1	none (no result: KCNQ1 block, Cl transport mod, hERG rescue, KCNQ1 act, AI-2 QS modul)
CCc1ccc(S(=O)(=O)/N=C2\C=C(NS(=O)(=O)c3ccccc3)C(=O)c3ccccc32)cc1	KCNQ1 block 12 (no result: Cl transport mod, Mot1-301 SUMO) | KCNQ1 block val 97 | CHO Tl flux inactive | KCNQ1 APC inh active | KCNQ2 spec 79% | KCNQ1 KCNE1 spec 94%
Clc1ccc(-c2cc3ccccc3nc2N2CCOCC2)cc1	KCNQ1 block 11 (no result: Cl transport mod) | KCNQ1 block val 130.0 | CHO Tl flux inactive | KCNQ2 spec 97.7% | KCNQ1 KCNE1 spec 182.0%
CCc1ccccc1NC(=S)NN	none
COc1ccc(NC(=S)Nc2cccc(C(F)(F)F)c2)c(C)c1	KCNQ1 block 8 | KCNQ1 block val 99 | CHO Tl flux inactive | KCNQ1 APC inh inactive | KCNQ2 spec 100% | KCNQ1 KCNE1 spec 60%
COc1cccc(C(=O)OCC(=O)c2c[nH]c3ccccc23)c1O	none
O=C(Cn1cnc2ccccc21)Nc1ccc(SC(F)F)cc1	KCNQ1 block 7 | KCNQ1 block val 115 | CHO Tl flux inactive | KCNQ1 APC inh active | KCNQ2 spec 71% | KCNQ1 KCNE1 spec 58%
CC(C)Oc1ccc(CNC(=S)Nc2ccccc2)cc1Cl	KCNQ1 block 7 (no result: Cl transport mod) | KCNQ1 block val 50 | CHO Tl flux inactive | KCNQ2 spec 59% | KCNQ1 KCNE1 spec 75%
CC(=O)Nc1ccc(-c2nc3cc(Cl)ccc3o2)cc1	none (no result: Cl transport mod)
COc1ccc(F)cc1CN1CCN(c2ncnc3scc(-c4ccccc4)c23)CC1	KCNQ1 block 7 | KCNQ1 block val 117 | CHO Tl flux inactive | KCNQ1 APC inh inactive | KCNQ2 spec 114% | KCNQ1 KCNE1 spec 153%
CCOC(=O)c1c(NC(=O)COC(=O)C2CC2C)sc(C)c1C (stereo not given)	none
NC(=O)c1ccccc1	none
O=C(CCS(=O)(=O)c1ccccc1)Nc1nc2c(s1)COc1ccccc1-2	KCNQ1 block 6 | KCNQ1 block val 54 | CHO Tl flux inactive | KCNQ2 spec 59% | KCNQ1 KCNE1 spec 54%

Source: PubChem
